According to ChEMBL document CHEMBL1126017, “Phenylalkyl isothiocyanate-cysteine conjugates as glutathione S-transferase stimulating agents” (J Med Chem, 1992):

Key:
[1] = target: T1, Glutathione S-transferase Mu 1 (Mus musculus) (UniProt P10649); experiment: Ratio of glutathione S-transferase activity in tested (cottonseed oil alone + compound) to that of control (cottonseed oil alone); type: functional
T1 sequence (whole entry): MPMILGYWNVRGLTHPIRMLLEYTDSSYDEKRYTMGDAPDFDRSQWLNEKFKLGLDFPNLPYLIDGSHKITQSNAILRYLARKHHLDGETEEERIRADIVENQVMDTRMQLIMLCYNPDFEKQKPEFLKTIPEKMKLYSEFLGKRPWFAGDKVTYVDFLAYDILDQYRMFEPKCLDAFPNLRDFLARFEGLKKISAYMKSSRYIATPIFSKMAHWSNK
In short: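 Ratio of cytosolic GST specific activity (CDNB substrate, 340 nm, 30 °C) in each tissue of gavaged female A/J mice to that of cottonseed oil-only controls (test/control).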

[2] = system: glutathione S-transferase (Mus musculus); experiment: Induction of increased cytosolic glutathione S-transferase activity in lung of A/J mice treated with 3 doses of 0.04 mM compound (dissolved in 0.3 mL of cottonseed oil) for 2 days
[3] = system: glutathione S-transferase (Mus musculus); experiment: Induction of increased cytosolic glutathione S-transferase activity in lung of A/J mice treated with 3 doses of 0.10 mM compound (dissolved in 0.3 mL of cottonseed oil) for 2 days
[4] = system: glutathione S-transferase (Mus musculus); experiment: Induction of increased cytosolic glutathione S-transferase activity in liver of A/J mice treated with 3 doses of 0.10 mM compound (dissolved in 0.3 mL of cottonseed oil) for 2 days
[5] = system: glutathione S-transferase (Mus musculus); experiment: Induction of increased cytosolic glutathione S-transferase activity in liver of A/J mice treated with 3 doses of 0.04 mM compound (dissolved in 0.3 mL of cottonseed oil) for 2 days
[6] = system: glutathione S-transferase (Mus musculus); experiment: Induction of increased cytosolic glutathione S-transferase activity in bladder of A/J mice treated with 3 doses of 0.04 mM compound (dissolved in 0.3 mL of cottonseed oil) for 2 days; conditions: Urinary bladder
[7] = system: glutathione S-transferase (Mus musculus); experiment: Induction of increased cytosolic glutathione S-transferase activity in forestomach of A/J mice treated with 3 doses of 0.04 mM compound (dissolved in 0.3 mL of cottonseed oil) for 2 days; conditions: Stomach
[8] = system: glutathione S-transferase (Mus musculus); experiment: Induction of increased cytosolic glutathione S-transferase activity in forestomach of A/J mice treated with 3 doses of 0.10 mM compound (dissolved in 0.3 mL of cottonseed oil) for 2 days; conditions: Stomach
[9] = system: glutathione S-transferase (Mus musculus); experiment: Induction of increased cytosolic glutathione S-transferase activity in large bowel mucosa of A/J mice treated with 3 doses of 0.04 mM compound (dissolved in 0.3 mL of cottonseed oil) for 2 days
[10] = system: glutathione S-transferase (Mus musculus); experiment: Induction of increased cytosolic glutathione S-transferase activity in large bowel mucosa of A/J mice treated with 3 doses of 0.10 mM compound (dissolved in 0.3 mL of cottonseed oil) for 2 days
[11] = system: glutathione S-transferase (Mus musculus); experiment: Induction of increased cytosolic glutathione S-transferase activity in small bowel mucosa of A/J mice treated with 3 doses of 0.04 mM compound (dissolved in 0.3 mL of cottonseed oil) for 2 days
[12] = system: glutathione S-transferase (Mus musculus); experiment: Induction of increased cytosolic glutathione S-transferase activity in small bowel mucosa of A/J mice treated with 3 doses of 0.10 mM compound (dissolved in 0.3 mL of cottonseed oil) for 2 days

Which Ratio [1] does the source give for `NC(CS/C(S)=N/CCCc1ccccc1)C(=O)O` (configuration not stated) here?
Its Ratio is 1.11 [middle of 11 runs].

And the Activity (uM min-1 (mg of protein)-1) [2]?
Its Activity (uM min-1 (mg of protein)-1) is 0.31.

What about the Activity (uM min-1 (mg of protein)-1) [3] of the same compound?
The Activity (uM min-1 (mg of protein)-1) was 0.29.

And the Activity (uM min-1 (mg of protein)-1) [4]?
The Activity (uM min-1 (mg of protein)-1) was 1.35.

And the Activity (uM min-1 (mg of protein)-1) [5]?
Its Activity (uM min-1 (mg of protein)-1) is 1.2.

What about the Activity (uM min-1 (mg of protein)-1) [6] of the same compound?
The Activity (uM min-1 (mg of protein)-1) was 6.16.

And the Activity (uM min-1 (mg of protein)-1) [7]?
The Activity (uM min-1 (mg of protein)-1) was 0.86.

What about the Activity (uM min-1 (mg of protein)-1) [8] of the same compound?
Its Activity (uM min-1 (mg of protein)-1) is 0.92.

And the Activity (uM min-1 (mg of protein)-1) [9]?
Its Activity (uM min-1 (mg of protein)-1) is 0.26.

What about the Activity (uM min-1 (mg of protein)-1) [10] of the same compound?
The Activity (uM min-1 (mg of protein)-1) was 0.38.

And the Activity (uM min-1 (mg of protein)-1) [11]?
Its Activity (uM min-1 (mg of protein)-1) is 0.49.

What about the Activity (uM min-1 (mg of protein)-1) [12] of the same compound?
Its Activity (uM min-1 (mg of protein)-1) is 0.69.
